Source: ChEMBL document CHEMBL2034928, “Synthesis of [(11)C]dehydropravastatin, a PET probe potentially useful for studying OATP1B1 and MRP2 transporters in the liver” (Bioorg Med Chem, 2012)

Assays:
[1] = system: Blood; assay: Drug metabolism in Mrp2 hereditary-deficient Sprague-Dawley rat blood assessed as radiometabolite formation at 22 MBq, iv administered as bolus at 2 mins by PET analysis; format: ADME, organism-based; settings: in vivo
Outline: (§1)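 Radiometabolite analysis, run apart from the PET scans. Blood, liver homogenate and bile were mixed with an equal volume of acetonitrile and centrifuged at 12,000 rpm for 2 min at 4 °C. The supernatant was diluted with mobile phase and run on reversed-phase HPLC (10 mM ammonium acetate/acetonitrile gradient, 2.0 mL/min). Detection was UV 254 nm plus a NaI(Tl) positron detector, reading intact tracer against metabolites.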

[2] = system: Intestine; assay: Drug uptake in Sprague-Dawley rat intestine at 22 MBq/body, iv administered as bolus measured after 60 mins by PET analysis; format: ADME, organism-based; settings: in vivo, 1 h
Outline: (§2)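 Rats were anesthetized with 1.5% isoflurane in nitrous oxide/oxygen (7/3). The 11C tracer (approx. 22 MBq per animal) was given as an IV bolus through a tail-vein catheter, followed by a 60 min microPET emission scan. Regions of interest were set on liver, intestine, kidney and urinary bladder. Uptake was decay-corrected to injection time and expressed as % dose/tissue or % dose/mL blood, normalized to injected radioactivity. Rifampicin was infused at 1.5 µmol/min/kg where applied.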

[3] = system: Blood; assay: Drug metabolism in Mrp2 hereditary-deficient Sprague-Dawley rat blood assessed as radiometabolite formation at 22 MBq, iv administered as bolus within 20 mins by PET analysis; format: ADME, organism-based; settings: in vivo; outline: as §1
[4] = system: Liver; assay: Drug metabolism in Mrp2 hereditary-deficient Sprague-Dawley rat liver assessed as radiometabolite formation at 22 MBq, iv administered as bolus within 20 mins by PET analysis; format: ADME, organism-based; settings: in vivo; outline: as §1
[5] = system: Liver; assay: Drug uptake in Mrp2 hereditary-deficient Sprague-Dawley rat liver at 22 MBq, iv administered as bolus after 20 mins by PET analysis; format: ADME, organism-based; settings: in vivo; outline: as §2
[6] = Drug uptake in Mrp2 hereditary-deficient Sprague-Dawley rat bile at 22 MBq, iv administered as bolus after 20 mins by PET analysis; format: ADME, organism-based; settings: in vivo
[7] = system: Intestine; assay: Drug uptake in Sprague-Dawley rat intestine at 22 MBq/body, iv administered as bolus coadministered with rifampicin measured after 60 mins by PET analysis; format: ADME, organism-based; settings: in vivo, 1 h; outline: as §2
[8] = system: Hepatocyte; assay: Metabolic stability in human hepatocytes; format: ADME, cell-based
[9] = system: Hepatocyte; assay: Metabolic stability in rat hepatocytes; format: ADME, cell-based
[10] = system: Kidney; assay: Drug uptake in Sprague-Dawley rat kidney at 22 MBq/body, iv administered as bolus measured up to 2 mins by PET analysis; format: ADME, organism-based; settings: in vivo; outline: as §2
[11] = system: Blood; assay: Drug uptake in Mrp2 hereditary-deficient Sprague-Dawley rat blood at 22 MBq, iv administered as bolus after 20 mins by PET analysis; format: ADME, organism-based; settings: in vivo; outline: as §2
[12] = system: Liver; assay: Drug uptake in Sprague-Dawley rat liver at 22 MBq/body, iv administered as bolus measured up to 2 mins by PET analysis; format: ADME, organism-based; settings: in vivo; outline: as §2
[13] = Drug metabolism in Mrp2 hereditary-deficient Sprague-Dawley rat bile assessed as radiometabolite formation at 22 MBq, iv administered as bolus within 20 mins by PET analysis; format: ADME, organism-based; settings: in vivo; outline: as §1
[14] = system: Liver; assay: Drug uptake in Sprague-Dawley rat liver at 22 MBq/body, iv administered as bolus coadministered with rifampicin measured after 2 mins by PET analysis; format: ADME, organism-based; settings: in vivo; outline: as §2
[15] = Drug uptake in Sprague-Dawley rat urinary bladder at 22 MBq/body, iv administered as bolus measured after 60 mins by PET analysis; format: ADME, organism-based; settings: in vivo, 1 h; outline: as §2

Structure (SMILES): C/C(=C\[11CH3])C(=O)O[C@H]1C[C@H](O)C=C2C=C[C@H](C)[C@H](CC[C@@H](O)C[C@@H](O)CC(=O)[O-])[C@H]21.[Na+]
- Drug metabolism [1]: Active
- Drug uptake [2]: 67.9%
- Drug metabolism [3]: Active
- Drug metabolism [4]: Active
- Drug uptake [5]: Active
- Drug uptake [6]: Active
- Drug uptake [7]: Not Active
- Stability [8]: Stable
- Stability [9]: Stable
- Drug uptake [10]: Active
- Drug uptake [11]: Active
- Drug uptake [12]: Active
- Drug metabolism [13]: Active
- Drug uptake [14]: Not Active
- Drug uptake [15]: 1.51%
